Assay results taken from article PMC2834294 (Chemistry & biology, 2010).

What was measured:
Type in all cases: cell-based
TRPML3 [1] = molecular target: T1, TRPML3 (Homo sapiens, UniProt Q8TDD5); conditions: HEK293, read-out: Max % Activation (TRPML3)
T1 sequence (Q8TDD5 1-553): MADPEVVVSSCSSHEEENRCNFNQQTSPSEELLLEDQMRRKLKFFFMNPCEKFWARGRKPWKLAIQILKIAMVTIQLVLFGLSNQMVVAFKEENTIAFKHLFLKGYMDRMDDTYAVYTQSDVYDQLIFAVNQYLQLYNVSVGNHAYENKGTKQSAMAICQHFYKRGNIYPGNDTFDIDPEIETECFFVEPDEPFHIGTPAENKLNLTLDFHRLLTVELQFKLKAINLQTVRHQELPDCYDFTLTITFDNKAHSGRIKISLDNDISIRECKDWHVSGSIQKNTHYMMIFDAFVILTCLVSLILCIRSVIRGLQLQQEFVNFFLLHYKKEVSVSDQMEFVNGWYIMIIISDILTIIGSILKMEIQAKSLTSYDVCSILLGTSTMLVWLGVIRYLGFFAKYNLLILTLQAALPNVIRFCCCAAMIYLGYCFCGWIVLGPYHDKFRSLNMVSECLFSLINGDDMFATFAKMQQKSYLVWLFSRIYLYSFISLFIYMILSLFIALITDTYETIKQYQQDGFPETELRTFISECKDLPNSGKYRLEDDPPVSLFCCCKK
Outline: (§1)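 HEK293 lines stably expressed YFP-fused human TRPML3 or zebrafish TRPN1 (G418 0.8 mg/ml, twice subcloned) and were plated at 1,500 cells/well for 23 h at 37 °C. After Fluo-8 loading (1 h 37 °C, 30 min RT), a 5 s basal read and 120 s post-addition read were taken. Max/basal ratios were normalized to DMSO and carbachol (87 µM).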

danio rerio TRPN1 = danio rerio TRPN1 (Danio rerio, UniProt Q7T1G6); conditions: for Emax: HEK293, read-out: Max % Activation (Control)
Outline: as §1

TRPML3 [2] = molecular target: T1, TRPML3; experiment: Fura-2 calcium imaging, HEK293 cells transiently expressing TRPML3; conditions: for ⊗F340/F380 (TRPML3): 10 µM compound, mean ±SEM (n≥3); for kinetics of intracellular calcium increase: TRPML3-transfected HEK293 cells
Outline: (§2)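 HEK293 cells were transiently transfected (Genejammer) with the human channel construct or YFP control and measured 24 h later. Cells on glass coverslips were loaded with 4 µM fura-2-AM in bath solution (mM: 138 NaCl, 6 KCl, 2 MgCl2, 2 CaCl2, 10 HEPES, 5.5 D-glucose; pH 7.4). Compounds were applied at 10 µM and the F340/F380 ratio recorded. Values are mean ± SEM, n≥3.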

TRPML3 [3] = molecular target: T1, TRPML3; experiment: Whole-cell patch-clamp, HEK293 cells transiently transfected with TRPML3; conditions: for nA/pF (-80 mV) (TRPML3): current density at −80 mV, 10 µM in standard bath solution, mean ±SEM (n≥3); for average current density relative to constitutively active TRPML3 A419P: whole-cell, −80 mV
Outline: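 Whole-cell patch clamp was done on HEK293 cells 24 h after transient transfection with human TRPML3 or YFP; constitutively active TRPML3(A419P) cells served as positive control. Bath solution (mM): 138 NaCl, 5.4 KCl, 2 MgCl2, 2 CaCl2, 10 HEPES, 10 d-glucose; pH 7.4. Pipette solution (mM): 140 CsCl, 10 HEPES, 3 ATP-Na, 1 BAPTA, 2 MgCl2; pH 7.2. Compounds at 10 µM were perfused. Capacitance-normalized current at −80 mV is reported as mean ± SEM, n≥3.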

TRPML2 = molecular target: T2, TRPML2 (Homo sapiens, UniProt Q8IZK6); experiment: Fura-2 calcium imaging, HEK293 cells expressing TRPML2; conditions: 10 µM
T2 sequence (Q8IZK6 1-566): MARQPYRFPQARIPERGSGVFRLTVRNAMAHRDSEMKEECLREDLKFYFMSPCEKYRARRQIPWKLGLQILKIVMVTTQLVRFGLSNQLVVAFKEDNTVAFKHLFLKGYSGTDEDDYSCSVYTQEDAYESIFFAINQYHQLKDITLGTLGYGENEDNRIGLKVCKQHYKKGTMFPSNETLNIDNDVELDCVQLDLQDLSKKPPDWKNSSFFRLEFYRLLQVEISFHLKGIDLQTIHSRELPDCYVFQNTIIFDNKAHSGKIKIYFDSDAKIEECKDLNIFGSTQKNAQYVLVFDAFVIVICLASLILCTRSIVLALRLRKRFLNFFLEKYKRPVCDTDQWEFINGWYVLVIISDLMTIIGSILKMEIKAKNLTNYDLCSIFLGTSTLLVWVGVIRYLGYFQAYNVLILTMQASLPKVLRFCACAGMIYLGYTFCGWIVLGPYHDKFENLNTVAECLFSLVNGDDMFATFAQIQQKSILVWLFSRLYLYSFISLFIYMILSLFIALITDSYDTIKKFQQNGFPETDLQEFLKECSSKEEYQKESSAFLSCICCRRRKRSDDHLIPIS
Outline: as §2

[4] = test system: YFP-expressing HEK293 cells; experiment: Fura-2 calcium imaging, YFP-expressing HEK293 cells; conditions: mean ±SEM (n≥3)
Outline: as §2

TRPML3 [5] = molecular target: T1, TRPML3; experiment: Excised; conditions: patches held at −80 mV
[6] = molecular target: T3, TRPML3 coexpressed with TRPML1 (Homo sapiens, UniProt Q8TDD5); experiment: Calcium imaging, HEK293 cells coexpressing TRPML3 with TRPML1; conditions: 10 µM
T3 sequence (Q8TDD5 1-553): T1 sequence (Q8TDD5 1-553)
Outline: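 Human TRPML3 and TRPML1 were transiently coexpressed in HEK293 cells (Genejammer) and imaged 24 h post-transfection. Cells on glass coverslips were loaded with 4 μM fura-2-AM in bath solution (mM: 138 NaCl, 6 KCl, 2 MgCl₂, 2 CaCl₂, 10 HEPES, 5.5 D-glucose, pH 7.4) and read on a monochromator imaging system. Test compound was 10 μM. Mean ± SEM, n≥3 independent experiments, 20–30 cells each.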

TRPML3 [7] = molecular target: T1, TRPML3; experiment: Whole-cell patch-clamp with intracellular application; conditions: whole-cell, −80 mV

danio rerio TRPN1, sequence (Q7T1G6 1-1614): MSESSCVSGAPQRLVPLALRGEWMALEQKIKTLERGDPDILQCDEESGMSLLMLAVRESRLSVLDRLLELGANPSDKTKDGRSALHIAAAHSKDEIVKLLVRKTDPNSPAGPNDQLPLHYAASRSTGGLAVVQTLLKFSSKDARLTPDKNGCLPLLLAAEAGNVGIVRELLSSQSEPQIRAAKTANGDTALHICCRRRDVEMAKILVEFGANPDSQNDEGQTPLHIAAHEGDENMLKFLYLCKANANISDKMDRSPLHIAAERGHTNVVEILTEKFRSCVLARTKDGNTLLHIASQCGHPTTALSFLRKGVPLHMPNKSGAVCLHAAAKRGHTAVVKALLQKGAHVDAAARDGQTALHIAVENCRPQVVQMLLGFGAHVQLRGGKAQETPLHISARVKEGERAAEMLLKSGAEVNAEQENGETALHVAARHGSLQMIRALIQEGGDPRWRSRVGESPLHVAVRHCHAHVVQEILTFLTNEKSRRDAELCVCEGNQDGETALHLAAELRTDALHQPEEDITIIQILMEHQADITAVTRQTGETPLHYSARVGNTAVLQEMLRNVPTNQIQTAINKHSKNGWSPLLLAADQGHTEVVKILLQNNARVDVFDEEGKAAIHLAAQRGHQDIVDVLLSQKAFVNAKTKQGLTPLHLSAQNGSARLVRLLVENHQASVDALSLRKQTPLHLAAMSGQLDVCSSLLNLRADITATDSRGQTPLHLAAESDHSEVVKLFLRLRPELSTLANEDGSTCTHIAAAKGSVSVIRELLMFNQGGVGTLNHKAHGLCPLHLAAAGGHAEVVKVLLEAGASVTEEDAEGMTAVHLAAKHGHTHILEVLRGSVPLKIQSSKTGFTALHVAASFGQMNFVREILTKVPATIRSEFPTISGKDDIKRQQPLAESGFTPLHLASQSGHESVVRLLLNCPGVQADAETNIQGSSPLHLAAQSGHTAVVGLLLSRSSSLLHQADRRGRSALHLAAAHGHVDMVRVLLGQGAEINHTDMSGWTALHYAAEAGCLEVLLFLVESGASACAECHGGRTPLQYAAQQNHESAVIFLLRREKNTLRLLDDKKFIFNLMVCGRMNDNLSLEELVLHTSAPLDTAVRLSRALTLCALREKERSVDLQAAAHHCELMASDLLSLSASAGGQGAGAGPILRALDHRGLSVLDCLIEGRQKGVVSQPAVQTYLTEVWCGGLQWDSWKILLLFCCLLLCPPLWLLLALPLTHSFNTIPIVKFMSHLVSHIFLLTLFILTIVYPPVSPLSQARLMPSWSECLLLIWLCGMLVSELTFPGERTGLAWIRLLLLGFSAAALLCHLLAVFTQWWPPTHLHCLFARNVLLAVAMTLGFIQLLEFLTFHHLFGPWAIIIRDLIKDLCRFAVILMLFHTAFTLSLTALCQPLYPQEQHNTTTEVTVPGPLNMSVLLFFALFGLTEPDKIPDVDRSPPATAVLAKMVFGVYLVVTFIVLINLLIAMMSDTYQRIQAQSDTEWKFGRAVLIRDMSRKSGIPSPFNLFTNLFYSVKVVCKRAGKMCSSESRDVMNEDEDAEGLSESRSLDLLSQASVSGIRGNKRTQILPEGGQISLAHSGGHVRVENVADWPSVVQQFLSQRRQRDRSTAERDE

Compound | Emax (TRPML3 [1]) [%] | EC50 (danio rerio TRPN1) [µM] | Emax (danio rerio TRPN1) [%] | ⊗F340/F380 (TRPML3) (TRPML3 [2]) | nA/pF (-80 mV) (TRPML3) (TRPML3 [3]) [nA/pF] | response in HEK293 cells expressing TRPML2 (TRPML2) | intracellular calcium response in TRPML3-transfected cells (TRPML3 [2]) | TRPML3 activation in whole-cell patch-clamp (TRPML3 [3]; control compound) | TRPML3 activity in excised patches (TRPML3 [5]) | kinetics of intracellular calcium increase (TRPML3 [2]) | average current density relative to constitutively active TRPML3 A419P (TRPML3 [3]) | ⊗F340/F380 (Control) [4] | calcium imaging response when TRPML1 was coexpressed with TRPML3 [6] | response to intracellular application (infusion) (TRPML3 [7])
CCCOc1cc(C)c(Cl)cc1S(=O)(=O)N(CC)CC [SF-33, 5-chloro-N,N-diethyl-4-methyl-2-propoxybenzenesulfonamide] | 119 ± 21 | > 29.9 | 2 ± 1 | 0.65 ±0.10 | −0.06 ±0.02 |  |  |  |  | slowest kinetics |  |  |  | 
CCOc1ccc(S(=O)(=O)N2CCCCC2)c(C)c1C [SF-32, 1-(4-ethoxy-2,3-dimethylphenyl)sulfonylpiperidine] | 119 ± 5 | > 29.9 | 2 ± 1 | 0.52 ±0.05 | −0.02 ±0.01 |  |  |  |  |  |  |  |  | 
O=S(=O)(Nc1ccccc1N1CCOCC1)c1ccc(Cl)s1 [SF-23, 5-chloro-N-(2-morpholin-4-ylphenyl)thiophene-2-sulfonamide] | 174 ± 1 | > 29.9 | 1 ± 1 | 0.93 ±0.07 | −0.37 ±0.08 |  |  |  | markedly increased TRPML3 activity |  | comparable to average current densities obtained from cells expressing the constitutively active varitint-waddler mutant isoform A419P | 0.005 ±0.005 | strong reduction of the calcium imaging responses | 
Cc1ccc(S(=O)(=O)n2nccc2-c2c(-c3ccc(Cl)cc3)noc2C)cc1 [SF-11, 3-(4-chlorophenyl)-5-methyl-4-[2-(4-methylphenyl)sulfonylpyrazol-3-yl]-1,2-oxazole] | 135 ± 20 | > 29.9 | 8 ± 1 | 0.72 ±0.05 | −0.14 ±0.02 |  |  |  |  |  |  |  |  | elicited responses when applied intracellularly
Cc1ccc(N2CCN(S(=O)(=O)N3CCCCC3)CC2)c(C)c1 [SF-41, 1-(2,4-dimethylphenyl)-4-piperidin-1-ylsulfonylpiperazine] | 138 ± 12 | > 29.9 | 12 ± 1 | 0.99 ±0.07 | −0.42 ±0.07 | elicited responses |  |  |  | much more rapid increase than the other compounds | Stronger responses | 0.015 ±0.001 |  | 
CCOc1ccc(S(=O)(=O)N2CCCCCC2)c2ccccc12 [SF-31, 1-(4-ethoxynaphthalen-1-yl)sulfonylazepane] | 130 ± 20 | > 29.9 | 2 ± 1 | 1.00 ±0.10 | −0.19 ±0.03 |  |  |  |  |  | comparable to average current densities obtained from cells expressing the constitutively active varitint-waddler mutant isoform A419P | −0.011 ±0.001 |  | 

More lines, main results first:

Emax (TRPML3 [1]) [%] | EC50 (danio rerio TRPN1) [µM] | Emax (danio rerio TRPN1) [%] | ⊗F340/F380 (TRPML3) (TRPML3 [2]) | nA/pF (-80 mV) (TRPML3) (TRPML3 [3]) [nA/pF] | response in HEK293 cells expressing TRPML2 (TRPML2) | intracellular calcium response in TRPML3-transfected cells (TRPML3 [2]) | TRPML3 activation in whole-cell patch-clamp (TRPML3 [3]; control compound) | TRPML3 activity in excised patches (TRPML3 [5]) | Compound | kinetics of intracellular calcium increase (TRPML3 [2]) | average current density relative to constitutively active TRPML3 A419P (TRPML3 [3]) | ⊗F340/F380 (Control) [4] | calcium imaging response when TRPML1 was coexpressed with TRPML3 [6] | response to intracellular application (infusion) (TRPML3 [7])
102 ± 22 | > 29.9 | 2 ± 1 | 0.56 ±0.03 | −0.07 ±0.01 |  |  |  |  | COc1ccccc1C1CN=NC12CCCc1ccccc1C2=O (centres unmarked) [SF-61, 4-(2-methoxyphenyl)spiro[3,4-dihydropyrazole-5,8’-6,7-dihydro-5H-benzo[7]annulene]-9’-one] |  |  |  |  | 
138 ± 21 | > 29.9 | 1 | 0.62 ±0.05 |  | elicited responses |  |  |  | Cc1ccccc1S(=O)(=O)c1c(C)cc(C)n(C(C)C)c1=O [SF-81, 4,6-dimethyl-3-(2-methylphenyl)sulfonyl-1-propan-2 ylpyridin-2-one] |  | comparable to average current densities obtained from cells expressing the constitutively active varitint-waddler mutant isoform A419P |  |  | 
151 ± 14 | > 29.9 | 6 | 1.15 ±0.06 | −0.33 ±0.10 |  |  |  |  | CCOc1ccc(S(=O)(=O)NC(C)(C)C)cc1-c1nc(=O)c2c([nH]1)c(C(C)(C)C)nn2C [SN-1, N-tert-butyl-3-(3-tert-butyl-1-methyl-7-oxo-4H-pyrazolo[4,3-d]pyrimidin-5-yl)-4-ethoxybenzenesulfonamide] |  | comparable to average current densities obtained from cells expressing the constitutively active varitint-waddler mutant isoform A419P | 0.005 ±0.004 |  | 
 |  |  |  |  |  | did not elicit any responses | did not activate TRPML3 |  | CCCN(CCC)S(=O)(=O)c1ccc(C(=O)O)cc1 [probenicid, 4-(dipropylsulfamoyl)benzoic acid, reference compound] |  |  |  |  | 
